# Experimental data from different studies.
# Each line is one published result; the experiments were not run side by side.
# Target: Serine/threonine-protein kinase SBK1 (SBK1, Homo sapiens, UniProt Q52WX2)
SMILES,assay,conditions,measurement,value
Nc1ncnc2occ(-c3ccc(NC(=O)Nc4cc(C(F)(F)F)ccc4F)cc3)c12,"cell-free assay, inhibitor",20 µM,remaining signal,6.7%
O=C(Nc1cnn(-c2csc(C(=O)NC3COC3)c2)c1)Nc1ccccc1Cl,"enzyme activity, inhibitor",5 µM,remaining activity,99.1%
Cc1ccc(C(=O)Nc2ccc(CN3CCN(C)CC3)c(C(F)(F)F)c2)cc1C#Cc1cnc2cccnn12,"enzyme activity, inhibitor",23.5 nM,remaining activity,80%
COc1ccc2c(c1)O[C@H](c1ccc(OC)c(OC)c1)C[C@@H]2NC(=O)C1(c2ccc3c(c2)OC(F)(F)O3)CC1,"cell-free assay, competition with immobilised ligand",1 µM,remaining binding,90%
COc1cc(Cl)c(C(=O)N[C@@H](CN[C@H]2CC[C@@H](N)CC2)Cc2ccc(C#N)cc2)cc1-c1ccc(CN[C@H](C)c2ccc(C)cc2)o1,"enzyme activity, inhibitor",1 µM,remaining activity,98%
CN(c1ccnc(CNc2nc(Nc3ccc4c(c3)CC(=O)N4)ncc2C(F)(F)F)n1)S(C)(=O)=O,"cell-free assay, competition with immobilised ligand",1 µM,remaining binding,34%
Cc1sc(C(=O)NC2COC2)cc1-n1cc(NC(=O)Nc2c(F)cccc2Cl)cn1,"enzyme activity, inhibitor",10 µM,remaining activity,87.5%
CN1CC(Oc2cnc(C#N)cc2-c2ccn3nc(NC(=O)C4CC4)cc3c2)C1,"enzyme activity, inhibitor",1 µM,inhibition,15%
